Data published in ChEMBL document CHEMBL1221395, “Synthesis, anticancer activity and mitochondrial mediated apoptosis inducing ability of 2,5-diaryloxadiazole-pyrrolobenzodiazepine conjugates” (Bioorg Med Chem, 2010).
The source made the active and inactive calls. The rule behind the calls is not given here.

Columns and labels:
ZR-75-1 = experiment: Cytotoxicity against human ZR-75-1 cells by SRB assay
A-375 [1] = experiment: Cell cycle arrest in human A375 cells assessed as accumulation at G2/M phase after 24 hrs by FACS flow cytometry; parameters: concentration or dose not given beside the values
A-375 [2] = experiment: Induction of apoptosis in human A375 cells assessed as increase in Bax protein level at 4 uM after 24 hrs by Western blotting; format: functional, cell-based
Method in brief: (§1)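 A375 cells treated at 4 µM for 24 h. Lysates cleared at 12,000 rpm for 10 min, and protein quantified by Bradford. 30 µg per lane run on 12% SDS-PAGE and transferred to PVDF. Blocked 2 h in TBST with 5% blocking powder. Primary antibody overnight at 4 °C, HRP secondary (1:2000) 1 h at room temperature. β-actin used as loading control; untreated cells as control.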

HOP-62 = experiment: Cytotoxicity against human HOP62 cells after 24 hrs by WST-1 assay; format: functional; settings: HOP-62, 24 h
KB = experiment: Cytotoxicity against human KB cells by SRB assay
Calf thymus DNA = experiment: Binding affinity to calf thymus DNA assessed as change in melting temperature after 18 hrs; format: nucleic-acid assay; settings: Bos taurus
Method in brief: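 Thermal melting with duplex CT-DNA (100 µM in phosphate) and ligand (20 µM), added from methanol stock, [PBD]/[DNA] 1:5, in 10 mM sodium phosphate + 1 mM EDTA, pH 7.00; incubated at 37 °C for 18 h. A260 monitored while heating at 1 °C/min over 40–90 °C. Tm taken from d(A260)/dT maxima, corrected for methanol; ΔTm = Tm(DNA+ligand) − Tm(DNA alone); at least three determinations.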

A2780 = experiment: Cytotoxicity against human A2780 cells by SRB assay
Mus musculus [3] = experiment: Toxicity against SCID mouse assessed as mortality at 20 mg/kg, ip q4d on day 1, 5 and 9; format: organism-based; parameters: dose 20 mg/kg, route intraperitoneal; settings: in vivo
Method in brief: (§2)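 Male NOD-SCID mice carrying human prostate PC-3 xenografts were dosed at 20 mg/kg ip on days 1, 5 and 9 (q4d). Mortality and body weight were followed over days 1–31, alongside a control group and an adriamycin 5 mg/kg arm. Tumour weight was recorded over the same period.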

A549 = experiment: Cytotoxicity against human A549 cells after 24 hrs by WST-1 assay; format: functional; settings: A549, 24 h
A-375 [4] = experiment: Antitumor activity against human A375 cells assessed as upregulation of pRb protein level at 4 uM after 24 hrs by Western blotting; format: functional, cell-based
Method in brief: as §1

[5] = Cytotoxicity against human DWD cells by SRB assay
[6] = Cytotoxicity against human Gurav cells after 24 hrs by WST-1 assay; format: functional
A-375 [7] = experiment: Cell cycle arrest in human A375 cells assessed as accumulation at S phase after 24 hrs by FACS flow cytometry; parameters: concentration or dose not given beside the values
[8] = Toxicity against SCID mouse; format: organism-based; settings: in vivo
A-375 [9] = experiment: Cell cycle arrest in human A375 cells assessed as accumulation at Sub-G1 phase after 24 hrs by FACS flow cytometry; parameters: concentration or dose not given beside the values
[10] = Lipophilicity, log P of the compound; format: physicochemical; settings: octanol/water
PC-3 [11] = experiment: Cytotoxicity against human PC3 cells after 24 hrs by WST-1 assay; format: functional; settings: PC-3, 24 h
A-375 [12] = experiment: Cell cycle arrest in human A375 cells assessed as accumulation at G1 phase after 24 hrs by FACS flow cytometry; parameters: concentration or dose not given beside the values
COLO 205 = experiment: Cytotoxicity against human COLO205 cells after 24 hrs by SRB assay; settings: COLO 205, 24 h
A-375 [13] = experiment: Induction of apoptosis in human A375 cells assessed as increase in PARP protein level at 4 uM after 24 hrs by Western blotting; format: functional, cell-based
Method in brief: as §1

SiHa = experiment: Cytotoxicity against human SiHa cells after 24 hrs by SRB assay
A-375 [14] = experiment: Antitumor activity against human A375 cells assessed as upregulation of p21 protein level at 4 uM after 24 hrs by Western blotting; format: functional, cell-based
Method in brief: as §1

A-375 [15] = experiment: Induction of apoptosis in human A375 cells assessed as increase in Caspase 3 activation at 4 uM after 24 hrs by fluorimetry; format: functional, cell-based
Method in brief: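 A375 cells exposed to 4 µM compound. Cell lysate incubated with DEVD-AFC substrate, with or without DEVD-CHO inhibitor, at 37 °C for 1 h in a fluorescent caspase-3 kit. Fluorescence read at excitation 400 nm, emission 505 nm.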

A-375 [16] = experiment: Induction of apoptosis in human A375 cells assessed as increase in cytochrome C protein level at 4 uM after 24 hrs by Western blotting; format: functional, cell-based
Method in brief: as §1

MCF7 = experiment: Cytotoxicity against human MCF7 cells by sulforhodamine B assay
A-375 [17] = experiment: Antitumor activity against human A375 cells assessed as upregulation of p53 protein level at 4 uM after 24 hrs by Western blotting; format: functional, cell-based
Method in brief: as §1

Mus musculus [18] = experiment: Toxicity against SCID mouse assessed as weight loss at 20 mg/kg, ip q4d on day 1, 5 and 9; format: organism-based; parameters: dose 20 mg/kg, route intraperitoneal; settings: in vivo
Method in brief: as §2

PC-3 [19] = experiment: Antitumor activity against human PC3 cells xenografted in NOD-SCID mouse at 20 mg/kg, ip q4d on day 1, 5 and 9; format: functional, organism-based; parameters: dose 20 mg/kg
Method in brief: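 Human prostate cancer PC-3 xenografts in male NOD-SCID mice. Dosed 20 mg/kg intraperitoneally on days 1, 5 and 9 (q4d). Tumour weight and body weight/survival followed over about 31 days. Adriamycin 5 mg/kg and untreated groups served as comparators.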

COc1ccc(-c2nnc(-c3ccc(OC)c(OCCCCCOc4cc5c(cc4OC)C(=O)N4CCC[C@H]4C=N5)c3)o2)cc1OC
GI50 (ZR-75-1): < 100 nM
Activity (A-375 [1]): 0.99%
Activity (A-375 [2]): Active
GI50 (HOP-62): < 100 nM
GI50 (KB): < 100 nM
ΔTm (Calf thymus DNA): 5.8 °C
GI50 (A2780): < 100 nM
Activity (Mus musculus [3]): Non-toxic
GI50 (A549): < 100 nM
Activity (A-375 [4]): Active
GI50 [5]: < 100 nM
GI50 [6]: < 100 nM
Activity (A-375 [7]): 2.68%
MTD [8]: < 50 mg/kg
Activity (A-375 [9]): 36.66%
logP [10]: 4.68
GI50 (PC-3 [11]): < 100 nM
Activity (A-375 [12]): 59.66%
GI50 (COLO 205): < 100 nM
Activity (A-375 [13]): Active
GI50 (SiHa): < 100 nM
Activity (A-375 [14]): Active
Activity (A-375 [15]): Active
Activity (A-375 [16]): Active
GI50 (MCF7): < 100 nM
Activity (A-375 [17]): Active
Activity (Mus musculus [18]): Non-toxic
Activity (PC-3 [19]): Active
